Laboratory results: ChEMBL document CHEMBL3997852, “Discovery of Fluorine-Containing Benzoxazinyl-oxazolidinones for the Treatment of Multidrug Resistant Tuberculosis” (ACS Med Chem Lett, 2017)
≈ marks a conversion by molar mass, not a printed value.

Tests used:
[1] = test system: Vero; experiment: Cytotoxicity against African green monkey Vero cells assessed as growth inhibition after 48 hrs by MTT assay; assay type: ADME, cell-based; settings: Chlorocebus sabaeus
[2] = Selectivity index, ratio of IC50 for African green monkey Vero cells to MIC for Mycobacterium tuberculosis H37Rv
[3] = test system: Mycobacterium tuberculosis; experiment: Antitubercular activity against Mycobacterium tuberculosis H37Rv after 7 days by microplate alamar blue assay; assay type: functional; settings: 168 h
How it was run: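 Microplate alamar blue assay on M. tuberculosis H37Rv. The MIC is the lowest concentration that reduces fluorescence by ≥90% relative to the mean of replicate bacterium-only controls.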

[4] = Oral bioavailability in Balb/c mouse at 100 mg/kg measured over 24 hrs by LC/TSQ quantum access mass spectrometric method; assay type: ADME, organism-based; settings: in vivo
[5] = MRT in Balb/c mouse at 100 mg/kg, po measured over 24 hrs by LC/TSQ quantum access mass spectrometric method; assay type: ADME, organism-based; settings: in vivo
[6] = Tmax in Balb/c mouse at 100 mg/kg, po measured over 24 hrs by LC/TSQ quantum access mass spectrometric method; assay type: ADME, organism-based; settings: in vivo
[7] = Clearance in Balb/c mouse at 10 mg/kg, iv measured over 24 hrs by LC/TSQ quantum access mass spectrometric method; assay type: ADME, organism-based; settings: in vivo
[8] = Cmax in Balb/c mouse at 100 mg/kg, po measured over 24 hrs by LC/TSQ quantum access mass spectrometric method; assay type: ADME, organism-based; design: dose 100 mg/kg, route oral; settings: in vivo
[9] = Plasma elimination half life in Balb/c mouse at 10 mg/kg, iv measured over 24 hrs by LC/TSQ quantum access mass spectrometric method; assay type: ADME, organism-based; settings: read-out: beta t1/2 (converted)
[10] = test system: H9c2; experiment: Inhibition of mitochondrial protein synthesis in rat H9c2 cells after 5 days by In-Cell ELISA; settings: H9c2, 120 h
[11] = Metabolic stability in CD1 mouse liver microsomes assessed as compound remaining at 0.1 uM in presence of NADPH after 30 mins by LC/MS method; assay type: ADME, microsome; settings: read-out: Stability
[12] = Tmax in Balb/c mouse at 10 mg/kg, iv measured over 24 hrs by LC/TSQ quantum access mass spectrometric method; assay type: ADME, organism-based; settings: in vivo
[13] = Metabolic stability in human liver microsomes assessed as compound remaining at 0.1 uM in presence of NADPH after 30 mins by LC/MS method; assay type: ADME, microsome; settings: read-out: Stability
[14] = MRT in Balb/c mouse at 10 mg/kg, iv measured over 24 hrs by LC/TSQ quantum access mass spectrometric method; assay type: ADME, organism-based; settings: in vivo
[15] = test system: HepG2; experiment: Cytotoxicity against human HepG2 cells after 48 hrs by MTT assay; settings: HepG2, 48 h
[16] = AUC (0 to infinity) in Balb/c mouse at 10 mg/kg, iv measured over 24 hrs by LC/TSQ quantum access mass spectrometric method; assay type: ADME, organism-based; design: dose 10 mg/kg, time infinity, route intravenous; settings: in vivo
[17] = test system: Liver; experiment: Metabolic stability in CD1 mouse liver microsomes at 0.1 uM in absence of NADPH after 30 mins by LC/MS method; assay type: ADME, microsome; settings: 0.5 h
[18] = Cmax in Balb/c mouse at 10 mg/kg, iv measured over 24 hrs by LC/TSQ quantum access mass spectrometric method; assay type: ADME, organism-based; design: dose 10 mg/kg, route intravenous; settings: in vivo
[19] = AUC (0 to infinity) in Balb/c mouse at 100 mg/kg, po measured over 24 hrs by LC/TSQ quantum access mass spectrometric method; assay type: ADME, organism-based; design: dose 100 mg/kg, route oral, time infinity; settings: in vivo
[20] = Plasma elimination half life in Balb/c mouse at 100 mg/kg, po measured over 24 hrs by LC/TSQ quantum access mass spectrometric method; assay type: ADME, organism-based; settings: read-out: beta t1/2 (converted)
[21] = test system: Liver; experiment: Metabolic stability in human liver microsomes at 0.1 uM in absence of NADPH after 30 mins by LC/MS method; assay type: ADME, microsome; settings: 0.5 h
[22] = Elimination half life in CD1 mouse at 10 mg/kg, po measured over 24 hrs by HPLC/MS/MS method; assay type: ADME, organism-based; settings: in vivo, read-out: beta t1/2

| SMILES | IC50 [1] [µg/mL] | selectivity ratio [2] | MIC90 [3] [µg/mL] | other results |
| --- | --- | --- | --- | --- |
| O=C(NC[C@@H]1OC(=O)N2c3cc(F)c(C4=CCN(CCO)CC4)cc3OC[C@@H]12)C1CCC1 | > 64 | 58 | 1.1 (≈ 2.48 µM) | – |
| O=C1O[C@@H](CNc2ccon2)[C@@H]2COc3cc(C4=CCN(CCO)CC4)c(F)cc3N12 | > 64 | 65 | 0.98 (≈ 2.28 µM) | – |
| CC(=O)NC[C@@H]1OC(=O)N2c3ccc(C4=CCN(CCO)CC4)cc3OC[C@@H]12 | 26.8 (≈ 69.1 µM) | 10 | 2.65 (≈ 6.83 µM) | – |
| COC(=O)NC[C@@H]1OC(=O)N2c3cc(F)c(C4=CCN(C(=O)CO)CC4)cc3OC[C@@H]12 | > 64 | 64 | 0.999 (≈ 2.29 µM) | – |
| O=C(CO)N1CC=C(c2cc3c(cc2F)N2C(=O)O[C@@H](Cn4ccnn4)[C@@H]2CO3)CC1 | – | – | 10.9 (≈ 25.4 µM) | – |
| CC(=O)NC[C@@H]1OC(=O)N2c3cc(F)c(C4CCN(CCO)CC4)cc3OC[C@@H]12 | – | – | 14.6 (≈ 35.8 µM) | – |
| O=C(CO)N1CC=C(c2cc3c(cc2F)N2C(=O)O[C@@H](COc4ccon4)[C@@H]2CO3)CC1 | – | – | > 32 | – |
| O=C(NC[C@@H]1OC(=O)N2c3cc(F)c(C4=CCN(CCO)CC4)cc3OC[C@@H]12)C1CC1 | > 64 | 135 | 0.473 (≈ 1.1 µM) | – |
| CC(=O)NC[C@@H]1OC(=O)N2c3cc(F)c(C4=CCN(CCO)CC4)cc3OC[C@@H]12 | > 64 | 111 | 0.578 (≈ 1.43 µM) | – |
| CC(=O)NC[C@@H]1OC(=O)N2c3cc(F)c(C4=CCN(C(=O)CO)CC4)cc3OC[C@@H]12 | > 64 | – | 0.391 (≈ 0.932 µM) | bioavailability [4]: 102%; MRT [5]: 4.12 h; Tmax [6]: 2 h; clearance [7]: 13.9 mL/min/kg; Cmax [8]: 30000 ng/mL; half-life [9]: 8.23 h; IC50 [10]: 9.19 µM; remaining at 0.5 h, 0.1 µM [11]: 102%; Tmax [12]: 1.8 min; remaining at 0.5 h, 0.1 µM [13]: 103%; MRT [14]: 2.54 h; IC50 [15]: > 64 µg/mL; AUC(0-inf) [16]: 12000 ng·h/mL; Stability [17]: Stable; Cmax [18]: 11400 ng/mL; AUC(0-inf) [19]: 122000 ng·h/mL; half-life [20]: 4.22 h; Stability [21]: Stable |
| O=C(NC[C@@H]1OC(=O)N2c3cc(F)c(C4=CCN(C(=O)CO)CC4)cc3OC[C@@H]12)C1CC1 | > 64 | 34 | 1.87 (≈ 4.19 µM) | – |
| CCC(=O)N1CC=C(c2cc3c(cc2F)N2C(=O)O[C@@H](CNC(C)=O)[C@@H]2CO3)CC1 | – | – | 6.36 (≈ 15.2 µM) | – |
| O=C(CO)N1CC=C(c2cc3c(cc2F)N2C(=O)O[C@@H](CNc4ccon4)[C@@H]2CO3)CC1 | > 64 | 61 | 1.04 (≈ 2.35 µM) | – |
| COC(=O)NC[C@@H]1OC(=O)N2c3cc(F)c(C4=CCN(CCO)CC4)cc3OC[C@@H]12 | 57.4 (≈ 136 µM) | 26 | 2.22 (≈ 5.27 µM) | – |
| CC(=O)NC[C@@H]1OC(=O)N2c3cc(F)c(C4=CCN(C(=O)[C@@H](O)CO)CC4)cc3OC[C@@H]12 | > 64 | 133 | 0.483 (≈ 1.07 µM) | – |
| CC(=O)NC[C@@H]1OC(=O)N2c3cc(F)c(C4=CCN(C(=O)C5CCCC5)CC4)cc3OC[C@@H]12 | – | – | 7.94 (≈ 17.4 µM) | – |
| O=C1O[C@@H](Cn2ccnn2)[C@@H]2COc3cc(C4=CCN(CCO)CC4)c(F)cc3N12 | – | – | 7.96 (≈ 19.2 µM) | – |
| O=C(NC[C@@H]1OC(=O)N2c3cc(F)c(C4=CCN(C(=O)CO)CC4)cc3OC[C@@H]12)C1CCC1 | > 64 | 39 | 1.68 (≈ 3.66 µM) | – |
| CC(=O)NC[C@@H]1OC(=O)N2c3ccc(C4=CCN(C(=O)CO)CC4)cc3OC[C@@H]12 | 13.8 (≈ 34.3 µM) | 19 | 0.725 (≈ 1.81 µM) | – |
| CC(=O)NC[C@@H]1OC(=O)N2c3cc(F)c(C4=CCN(C(=O)CN)CC4)cc3OC[C@@H]12.Cl | > 64 | 87 | 0.732 | – |
| CC(=O)NC[C@@H]1OC(=O)N2c3cc(F)c(C4CCN(C(=O)CO)CC4)cc3OC[C@@H]12 | > 64 | 17 | 3.81 (≈ 9.05 µM) | – |
| O=C(CO)N1CC=C(c2cc3c(cc2F)N2C(=O)O[C@@H](CNC(=O)C(F)(F)F)[C@@H]2CO3)CC1 | > 64 | 55 | 1.16 (≈ 2.45 µM) | – |
| O=C1O[C@@H](CNC(=O)C(F)(F)F)[C@@H]2COc3cc(C4=CCN(CCO)CC4)c(F)cc3N12 | > 64 | 33 | 1.92 (≈ 4.17 µM) | – |
| CC(=O)NC[C@@H]1OC(=O)N2c3cc(F)c(C4=CCN(C(=O)[C@@H]5CCCN5)CC4)cc3OC[C@@H]12.Cl | – | – | 7.12 | – |
| CC(=O)NC[C@@H]1OC(=O)N2c3cc(F)c(C4=CCN(C(=O)[C@@H]5CCCO5)CC4)cc3OC[C@@H]12 | – | – | 5.53 (≈ 12 µM) | – |
| CC(=O)NC[C@@H]1OC(=O)N2c3cc(F)c(C4=CCN(C(=O)C5CC5)CC4)cc3OC[C@@H]12 | – | – | 6.4 (≈ 14.9 µM) | – |
| NNC(=O)c1ccncc1 [ISONIAZID] | – | – | 0.037 (≈ 0.27 µM) | – |
| CC(=O)NC[C@H]1CN(c2ccc(N3CCOCC3)c(F)c2)C(=O)O1 [LINEZOLID] | > 64 | 197 | 0.304 (≈ 0.901 µM) | IC50 [10]: 8.71 µM; half-life [22]: < 1 h |
| O=C([C@@H](O)CO)N1CC=C(c2c(F)cc(N3C[C@H](COc4ccon4)OC3=O)cc2F)CC1 [POSIZOLID] | > 64 | 62 | 1.02 (≈ 2.2 µM) | – |
| CO[C@H]1/C=C/O[C@@]2(C)Oc3c(C)c(O)c4c(O)c(c(/C=N/N5CCN(C)CC5)c(O)c4c3C2=O)NC(=O)/C(C)=C\C=C\[C@H](C)[C@H](O)[C@@H](C)[C@@H](O)[C@@H](C)[C@H](OC(C)=O)[C@@H]1C [RIFAMPIN] | – | – | 0.057 (≈ 0.0693 µM) | – |
